Calls of active or inactive are those of the source. No cut-off for these calls is given here.
What was measured:
[1] = target: Histone deacetylase 2 (Homo sapiens, UniProt Q92769); assay: Inhibition of full length recombinant human C-terminal GST-tagged HDAC2 expressed in baculovirus-infected insect cells using RHKK(Ac)AMC as substrate after 60 mins by fluorimeter
[2] = target: T1, Histone deacetylase 8 (Homo sapiens, UniProt Q9BY41); assay: Inhibition of recombinant human C-terminal His-tagged HDAC8 (1 to 377 residues) expressed in baculovirus-infected insect cells using RHK(Ac)K(Ac)AMC as substrate after 60 mins by fluorimeter
T1 sequence (Q9BY41 whole entry): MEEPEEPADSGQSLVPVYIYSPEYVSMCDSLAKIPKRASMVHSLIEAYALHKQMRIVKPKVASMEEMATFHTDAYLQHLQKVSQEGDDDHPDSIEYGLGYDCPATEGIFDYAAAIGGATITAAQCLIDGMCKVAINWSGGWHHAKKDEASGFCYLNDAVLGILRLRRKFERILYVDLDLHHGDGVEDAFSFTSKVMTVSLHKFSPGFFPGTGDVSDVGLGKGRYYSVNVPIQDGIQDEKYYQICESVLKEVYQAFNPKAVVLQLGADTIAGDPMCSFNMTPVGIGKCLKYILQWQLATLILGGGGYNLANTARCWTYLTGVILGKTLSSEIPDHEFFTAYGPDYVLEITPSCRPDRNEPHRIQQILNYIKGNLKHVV

[3] = target: Histone deacetylase 1 (Homo sapiens, UniProt Q13547); assay: Inhibition of recombinant human C-terminal FLAG/His-tagged HDAC1 expressed in baculovirus-infected Sf21 insect cells using RHKK(Ac)AMC as substrate after 60 mins by fluorimeter
[4] = target: Histone deacetylase 3/Nuclear receptor corepressor 2 (HDAC3/NCoR2) (Homo sapiens, UniProt O15379); assay: biochemical; format: cell-based
[5] = target: Histone deacetylase 5 (Homo sapiens, UniProt Q9UQL6); assay: Inhibition of recombinant human C-terminal His-tagged HDAC5 (656 to 1122 residues) expressed in baculovirus-infected insect cells using Boc-Lys(TFA)-AMC as substrate after 60 mins by fluorimeter
[6] = target: T2, Histone deacetylase 11 (Homo sapiens, UniProt Q96DB2); assay: Inhibition of recombinant human N-terminal His-tagged HDAC11 (1 to 347 residues) expressed in baculovirus-infected insect cells using RHKK(Ac)AMC as substrate by fluorimeter
T2 sequence (Q96DB2 whole entry): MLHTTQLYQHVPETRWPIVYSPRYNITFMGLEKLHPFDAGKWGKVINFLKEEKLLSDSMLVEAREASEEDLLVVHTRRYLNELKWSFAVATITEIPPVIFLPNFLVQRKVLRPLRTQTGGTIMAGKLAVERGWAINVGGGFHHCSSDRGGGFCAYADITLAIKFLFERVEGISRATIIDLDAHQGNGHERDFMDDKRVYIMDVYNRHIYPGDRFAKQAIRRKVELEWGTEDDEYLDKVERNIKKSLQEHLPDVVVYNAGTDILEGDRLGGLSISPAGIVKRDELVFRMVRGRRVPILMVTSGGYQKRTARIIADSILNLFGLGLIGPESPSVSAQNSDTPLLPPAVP

[7] = system: PBMC; assay: Induction of apoptosis in human PBMC at 50 to 1000 nM after 24 hrs by Annexin V/propidium iodide staining-based flow cytometric method; format: cell-based; details: 1 µM
[8] = system: Mus musculus; assay: Antiarthritic activity in DBA/1J mouse collagen-induced arthritis model assessed as decrease in sign of synovial inflammation at 30 mg/kg, ip administered every morning for 12 to 14 days; format: functional, organism-based
How it was run: (§1)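 Collagen type II-induced arthritis in mice, treated at 30 mg/kg versus vehicle. Arthritic paws were assessed histologically for synovial inflammation, cellular invasion, cartilage degradation and bone erosion.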

[9] = system: Mus musculus; assay: Antiarthritic activity in DBA/1J mouse collagen-induced arthritis model assessed as decrease in histological scores at 30 mg/kg, ip administered every morning for 12 to 14 days measured during compound dosing relative to vehicle-treated control; format: functional; set-up: scale not given: the % may be the effect or the level left; how it was run: as §1
[10] = target: T3, Protein deacetylase HDAC6 (Homo sapiens) (UniProt Q9UBN7); details: 50 nM
T3 sequence (whole entry): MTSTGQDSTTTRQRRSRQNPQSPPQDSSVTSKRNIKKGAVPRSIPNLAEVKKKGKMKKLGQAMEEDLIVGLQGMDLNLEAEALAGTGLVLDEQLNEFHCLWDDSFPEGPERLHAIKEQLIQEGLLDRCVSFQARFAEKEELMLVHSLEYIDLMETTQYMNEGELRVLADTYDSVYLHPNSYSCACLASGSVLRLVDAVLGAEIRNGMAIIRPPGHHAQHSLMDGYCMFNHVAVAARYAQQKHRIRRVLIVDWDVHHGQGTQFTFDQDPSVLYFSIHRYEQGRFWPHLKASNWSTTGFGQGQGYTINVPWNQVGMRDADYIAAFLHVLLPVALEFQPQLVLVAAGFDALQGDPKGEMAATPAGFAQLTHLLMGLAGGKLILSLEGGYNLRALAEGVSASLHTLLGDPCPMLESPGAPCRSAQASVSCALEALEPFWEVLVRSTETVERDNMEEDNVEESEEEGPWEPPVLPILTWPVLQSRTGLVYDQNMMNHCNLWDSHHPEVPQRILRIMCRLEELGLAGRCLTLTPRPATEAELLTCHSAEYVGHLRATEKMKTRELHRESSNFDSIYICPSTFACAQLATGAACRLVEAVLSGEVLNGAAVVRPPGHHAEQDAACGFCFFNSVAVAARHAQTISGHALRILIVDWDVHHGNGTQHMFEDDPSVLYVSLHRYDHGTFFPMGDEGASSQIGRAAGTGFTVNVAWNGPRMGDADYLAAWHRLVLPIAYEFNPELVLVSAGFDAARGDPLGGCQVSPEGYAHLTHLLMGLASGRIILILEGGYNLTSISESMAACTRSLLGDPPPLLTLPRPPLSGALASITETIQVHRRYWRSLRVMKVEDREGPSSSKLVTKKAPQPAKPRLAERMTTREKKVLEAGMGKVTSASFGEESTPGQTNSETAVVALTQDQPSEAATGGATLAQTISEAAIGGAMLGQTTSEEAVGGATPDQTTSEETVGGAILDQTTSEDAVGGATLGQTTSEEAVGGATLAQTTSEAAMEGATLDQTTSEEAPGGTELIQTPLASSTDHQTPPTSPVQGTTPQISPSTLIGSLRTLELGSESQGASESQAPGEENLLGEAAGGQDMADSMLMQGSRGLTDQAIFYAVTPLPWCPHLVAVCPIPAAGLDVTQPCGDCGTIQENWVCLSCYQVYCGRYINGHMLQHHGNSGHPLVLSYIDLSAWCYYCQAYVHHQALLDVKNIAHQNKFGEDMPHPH

[11] = target: T3, Protein deacetylase HDAC6 (Homo sapiens); details: 5 to 1000 nM
[12] = target: T3, Protein deacetylase HDAC6 (Homo sapiens); details: 5 to 1000 nM; remark: listed apart in the source
[13] = target: T3, Protein deacetylase HDAC6 (Homo sapiens); details: 50 nM; remark: listed apart in the source

Sequence of Histone deacetylase 2 (Q92769 whole entry, the tested form may be a part): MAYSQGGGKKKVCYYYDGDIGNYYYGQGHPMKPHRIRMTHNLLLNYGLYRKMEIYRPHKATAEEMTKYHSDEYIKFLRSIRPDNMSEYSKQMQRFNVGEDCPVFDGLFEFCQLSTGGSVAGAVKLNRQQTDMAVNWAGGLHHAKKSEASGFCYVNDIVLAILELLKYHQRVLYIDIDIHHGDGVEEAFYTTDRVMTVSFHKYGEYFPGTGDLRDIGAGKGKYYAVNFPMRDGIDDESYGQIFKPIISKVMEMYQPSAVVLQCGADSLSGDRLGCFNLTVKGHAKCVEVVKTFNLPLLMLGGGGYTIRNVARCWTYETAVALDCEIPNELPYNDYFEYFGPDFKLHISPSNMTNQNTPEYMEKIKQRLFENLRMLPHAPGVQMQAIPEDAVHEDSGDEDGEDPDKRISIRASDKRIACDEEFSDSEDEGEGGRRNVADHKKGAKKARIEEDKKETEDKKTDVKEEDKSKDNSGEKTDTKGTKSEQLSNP
Sequence of Histone deacetylase 1 (Q13547 whole entry): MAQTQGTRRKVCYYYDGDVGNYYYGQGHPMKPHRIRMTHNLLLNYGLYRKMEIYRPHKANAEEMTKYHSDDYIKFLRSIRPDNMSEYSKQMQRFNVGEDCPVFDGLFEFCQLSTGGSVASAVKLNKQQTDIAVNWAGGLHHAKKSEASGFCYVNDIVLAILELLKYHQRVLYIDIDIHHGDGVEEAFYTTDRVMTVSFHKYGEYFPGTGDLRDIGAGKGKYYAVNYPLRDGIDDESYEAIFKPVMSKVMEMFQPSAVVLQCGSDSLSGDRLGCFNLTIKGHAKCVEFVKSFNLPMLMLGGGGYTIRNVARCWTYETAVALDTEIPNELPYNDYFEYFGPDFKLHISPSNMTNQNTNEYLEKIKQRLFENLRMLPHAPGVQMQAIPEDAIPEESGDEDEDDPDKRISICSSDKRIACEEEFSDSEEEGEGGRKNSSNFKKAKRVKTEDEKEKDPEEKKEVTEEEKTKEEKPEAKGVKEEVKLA
Sequence of Histone deacetylase 3/Nuclear receptor corepressor 2 (HDAC3/NCoR2) (O15379 whole entry, the tested form may be a part): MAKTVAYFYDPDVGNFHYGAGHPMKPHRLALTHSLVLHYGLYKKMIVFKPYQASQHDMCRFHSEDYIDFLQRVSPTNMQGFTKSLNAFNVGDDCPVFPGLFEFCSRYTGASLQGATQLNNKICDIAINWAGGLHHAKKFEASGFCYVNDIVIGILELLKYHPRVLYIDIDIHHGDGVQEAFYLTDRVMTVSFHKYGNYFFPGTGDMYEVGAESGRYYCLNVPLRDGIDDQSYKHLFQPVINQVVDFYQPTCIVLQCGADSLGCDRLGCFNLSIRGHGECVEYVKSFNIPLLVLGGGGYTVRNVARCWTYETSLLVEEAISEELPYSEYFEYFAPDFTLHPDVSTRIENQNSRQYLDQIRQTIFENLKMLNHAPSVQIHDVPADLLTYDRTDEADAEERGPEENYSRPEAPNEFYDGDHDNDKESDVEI
Sequence of Histone deacetylase 3/Nuclear receptor corepressor 2 (HDAC3/NCoR2) (Q9Y618 whole entry, further chain, the tested form may be a part): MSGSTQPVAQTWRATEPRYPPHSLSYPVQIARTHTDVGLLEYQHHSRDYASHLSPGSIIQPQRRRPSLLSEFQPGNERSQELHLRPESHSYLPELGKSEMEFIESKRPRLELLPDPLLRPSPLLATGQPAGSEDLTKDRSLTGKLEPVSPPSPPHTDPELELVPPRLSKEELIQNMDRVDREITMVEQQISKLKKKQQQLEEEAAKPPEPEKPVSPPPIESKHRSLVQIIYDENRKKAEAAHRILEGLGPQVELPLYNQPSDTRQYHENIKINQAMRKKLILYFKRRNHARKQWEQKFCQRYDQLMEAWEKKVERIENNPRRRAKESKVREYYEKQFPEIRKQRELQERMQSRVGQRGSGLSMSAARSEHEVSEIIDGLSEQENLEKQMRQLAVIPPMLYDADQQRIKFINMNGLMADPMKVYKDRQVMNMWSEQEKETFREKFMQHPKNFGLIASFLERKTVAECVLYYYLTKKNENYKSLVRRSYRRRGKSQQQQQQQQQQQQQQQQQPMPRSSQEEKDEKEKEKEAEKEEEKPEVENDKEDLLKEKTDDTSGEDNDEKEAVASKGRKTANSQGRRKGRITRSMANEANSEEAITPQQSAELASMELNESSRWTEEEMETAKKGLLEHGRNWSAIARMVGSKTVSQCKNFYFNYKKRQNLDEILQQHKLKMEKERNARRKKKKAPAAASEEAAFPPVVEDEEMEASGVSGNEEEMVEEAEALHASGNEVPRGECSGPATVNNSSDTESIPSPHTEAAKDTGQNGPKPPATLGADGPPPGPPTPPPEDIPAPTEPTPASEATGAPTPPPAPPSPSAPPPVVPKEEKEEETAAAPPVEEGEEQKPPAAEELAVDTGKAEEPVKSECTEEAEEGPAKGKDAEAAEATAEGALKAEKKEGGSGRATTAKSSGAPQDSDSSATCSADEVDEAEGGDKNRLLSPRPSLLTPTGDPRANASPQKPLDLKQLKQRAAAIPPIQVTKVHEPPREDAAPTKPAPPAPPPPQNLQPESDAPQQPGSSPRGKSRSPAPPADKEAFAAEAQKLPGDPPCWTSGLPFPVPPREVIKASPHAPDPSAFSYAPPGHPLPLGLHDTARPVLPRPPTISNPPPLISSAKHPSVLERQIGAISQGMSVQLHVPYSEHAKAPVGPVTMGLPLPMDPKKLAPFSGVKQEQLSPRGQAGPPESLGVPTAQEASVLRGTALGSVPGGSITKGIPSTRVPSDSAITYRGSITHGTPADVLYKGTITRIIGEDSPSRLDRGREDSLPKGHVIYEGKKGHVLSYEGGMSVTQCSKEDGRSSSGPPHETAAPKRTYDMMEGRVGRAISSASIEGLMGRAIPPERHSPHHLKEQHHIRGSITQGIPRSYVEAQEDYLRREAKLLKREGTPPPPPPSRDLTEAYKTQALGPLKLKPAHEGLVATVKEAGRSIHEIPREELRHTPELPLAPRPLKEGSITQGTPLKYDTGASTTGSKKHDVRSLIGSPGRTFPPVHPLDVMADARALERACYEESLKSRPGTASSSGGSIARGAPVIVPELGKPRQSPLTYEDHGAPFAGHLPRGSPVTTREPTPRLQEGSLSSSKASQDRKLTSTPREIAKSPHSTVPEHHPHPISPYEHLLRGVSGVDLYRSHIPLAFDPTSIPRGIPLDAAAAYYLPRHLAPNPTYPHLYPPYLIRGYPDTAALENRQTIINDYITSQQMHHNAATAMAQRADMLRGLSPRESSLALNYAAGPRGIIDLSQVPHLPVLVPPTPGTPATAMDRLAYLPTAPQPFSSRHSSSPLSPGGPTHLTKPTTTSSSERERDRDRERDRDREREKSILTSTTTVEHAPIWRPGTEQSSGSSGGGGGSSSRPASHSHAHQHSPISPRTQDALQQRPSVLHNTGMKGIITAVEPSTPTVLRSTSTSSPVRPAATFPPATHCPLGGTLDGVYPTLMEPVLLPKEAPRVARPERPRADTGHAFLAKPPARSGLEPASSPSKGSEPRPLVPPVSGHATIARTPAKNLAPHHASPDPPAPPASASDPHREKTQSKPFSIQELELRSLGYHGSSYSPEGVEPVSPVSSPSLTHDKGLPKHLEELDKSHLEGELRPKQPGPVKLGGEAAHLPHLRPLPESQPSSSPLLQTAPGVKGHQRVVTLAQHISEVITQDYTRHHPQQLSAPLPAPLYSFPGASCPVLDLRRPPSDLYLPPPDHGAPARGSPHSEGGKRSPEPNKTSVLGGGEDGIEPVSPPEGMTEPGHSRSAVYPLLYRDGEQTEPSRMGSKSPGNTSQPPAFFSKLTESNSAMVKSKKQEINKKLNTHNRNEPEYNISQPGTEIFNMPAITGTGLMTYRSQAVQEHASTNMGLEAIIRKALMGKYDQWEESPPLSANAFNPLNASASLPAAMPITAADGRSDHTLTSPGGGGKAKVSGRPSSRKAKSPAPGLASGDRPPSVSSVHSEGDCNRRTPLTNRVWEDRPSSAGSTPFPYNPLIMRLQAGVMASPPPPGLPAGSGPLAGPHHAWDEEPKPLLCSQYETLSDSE
Sequence of Histone deacetylase 5 (Q9UQL6 whole entry, the tested form may be a part): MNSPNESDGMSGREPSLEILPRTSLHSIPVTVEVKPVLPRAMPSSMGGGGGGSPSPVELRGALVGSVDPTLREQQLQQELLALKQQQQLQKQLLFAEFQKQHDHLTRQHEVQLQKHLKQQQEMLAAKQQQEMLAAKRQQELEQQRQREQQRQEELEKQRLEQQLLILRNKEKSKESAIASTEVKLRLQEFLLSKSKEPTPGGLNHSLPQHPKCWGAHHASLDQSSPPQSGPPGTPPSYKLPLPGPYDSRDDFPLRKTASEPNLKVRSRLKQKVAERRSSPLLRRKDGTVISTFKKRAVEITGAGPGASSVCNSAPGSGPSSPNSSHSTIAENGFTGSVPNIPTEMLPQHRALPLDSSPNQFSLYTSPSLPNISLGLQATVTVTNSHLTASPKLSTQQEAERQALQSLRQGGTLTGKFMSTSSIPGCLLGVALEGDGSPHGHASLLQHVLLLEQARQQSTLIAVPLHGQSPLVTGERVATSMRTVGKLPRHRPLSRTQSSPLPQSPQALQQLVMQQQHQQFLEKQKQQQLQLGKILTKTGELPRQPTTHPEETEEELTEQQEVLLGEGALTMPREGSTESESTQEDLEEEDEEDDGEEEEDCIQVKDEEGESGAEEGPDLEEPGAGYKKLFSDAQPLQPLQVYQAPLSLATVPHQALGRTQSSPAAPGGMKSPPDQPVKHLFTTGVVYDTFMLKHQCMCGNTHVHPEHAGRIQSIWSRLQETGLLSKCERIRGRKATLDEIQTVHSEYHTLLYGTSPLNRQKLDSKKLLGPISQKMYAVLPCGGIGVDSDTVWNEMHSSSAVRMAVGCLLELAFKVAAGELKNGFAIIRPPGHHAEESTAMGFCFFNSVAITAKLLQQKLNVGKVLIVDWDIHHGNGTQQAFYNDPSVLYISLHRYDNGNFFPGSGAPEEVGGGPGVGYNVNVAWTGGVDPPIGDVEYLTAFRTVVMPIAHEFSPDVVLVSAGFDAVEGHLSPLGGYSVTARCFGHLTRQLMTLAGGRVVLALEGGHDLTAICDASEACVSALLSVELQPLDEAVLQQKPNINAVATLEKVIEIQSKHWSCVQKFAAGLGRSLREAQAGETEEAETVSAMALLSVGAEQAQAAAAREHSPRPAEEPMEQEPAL

CN1C(=O)C2CN(Cc3c2c2ccccc2n3Cc2ccc(C(=O)NO)cc2)C1=O (stereo not drawn)
Ki [1]: 774 nM
Ki [2]: 173 nM
Ki [3]: 358 nM
Ki [4]: 306 nM
Ki [5]: 701 nM
Ki [6]: 495 nM
Activity [7]: Non-Toxic
Activity [8]: Active
Activity [9]: 50%
inhibition [10]: Active
inhibition [11]: Active
inhibition [12]: Active
inhibition [13]: Active

— ChEMBL document CHEMBL4043295, “Marbostat-100 Defines a New Class of Potent and Selective Antiinflammatory and Antirheumatic Histone Deacetylase 6 Inhibitors” (J Med Chem, 2018)
